Test results: ChEMBL document CHEMBL1153722, “Design, synthesis, and characterization of peptide-based rab geranylgeranyl transferase inhibitors” (J Med Chem, 2009)
Where “and” joins values, the source holds several entries; their conditions need not be identical. Identical values can stand only once. Square brackets hold non-standard residues; d marks the D form. Peptide text beside a SMILES is read from it. * marks the point of attachment. Hydrocinnamoyl = O=C(CCc1ccccc1)*; Undecanoyl = CCCCCCCCCCC(=O)*; pGlu = O=C1CC[C@@H](C(=O)O)N1; Nicotinoyl = O=C(c1cccnc1)*; Ac6c = NC1(C(=O)O)CCCCC1; Cbz = O=C(OCc1ccccc1)*; NHPh = c1ccc(N*)cc1; NHNH2 = NN*

Species on record: Rattus norvegicus
Assay: Inhibition of rat recombinant Rab geranylgeranyltransferase at 100 uM in presence of canine Rab7 and rat REP1 NBD-FPP based continuous fluorimetric assay
Method in brief: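 Continuous fluorometric assay in 96/384-well format: 3 μM Rab7, 3 μM REP1, 9 μM NBD-FPP and 400 nM RabGGTase, with or without inhibitor. […] IC50 was calculated from three independent measurements.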

inhibition	SMILES
137%	O=C(CNC(=O)c1csc(-c2ccc(C(F)(F)F)cc2)n1)N[C@@H](Cc1ccccc1)C(=O)N[C@@H](Cc1c[nH]cn1)C(=O)O
64%	CCCCCCCCCCC(=O)N[C@@H](Cc1ccc(O)cc1)C(=O)N[C@@H](Cc1c[nH]cn1)C(=O)N[C@@H](Cc1c[nH]cn1)C(=O)Nc1ccccn1
96%	CC(C)C[C@H](NC(=O)[C@H](COC(C)(C)C)NC(=O)[C@H](Cc1ccccc1)NC(=O)CCc1ccccc1)C(N)=O
81%	O=C(/C=C/c1ccc(F)cc1)N[C@@H](CO)C(=O)NCC(=O)N[C@@H](CO)C(=O)NC1CCCCC1
34%	CN(C(=O)[C@@H](Cc1c[nH]cn1)NC(=O)OCc1ccccc1)[C@@H](Cc1ccc(O)cc1)C(=O)N[C@@H](Cc1ccccc1)C(=O)O
97%	NCCOC(=O)[C@H](Cc1ccc(O)cc1)NC(=O)[C@H](Cc1ccc(O)cc1)NC(=O)[C@H](Cc1ccc(O)cc1)NC(=O)c1ccc(F)cc1F
48%	CC(C)C[C@H](NC(=O)[C@H](COC(C)(C)C)NC(=O)[C@H](Cc1ccccc1)NC(=O)c1ccc(-c2ccccc2)cc1)C(N)=O
93%	CC(C)(C)Oc1ccc(C[C@H](NC(=O)CNC(=O)[C@H](CCCCN)NC(=O)c2coc(-c3ccccc3)n2)C(=O)O)cc1
47%	COc1ccc(C[C@@H](C(=O)N(C)[C@@H](Cc2ccccc2)C(=O)OCC(=O)O)N(C)C(=O)[C@@H](Cc2ccc(O)cc2)NC(=O)CCc2ccccc2)cc1
104%	NC(=O)CC[C@H](NC(=O)[C@H](Cc1ccccc1)NC(=O)[C@H](CO)NC(=O)CCc1ccccc1)C(=O)Nc1ccc(F)cc1F
51%	O=C(N[C@@H](Cc1ccc(O)cc1)C(=O)N[C@@H](Cc1ccc(O)cc1)C(=O)N[C@@H](Cc1ccc(O)cc1)C(=O)O)OCc1ccccc1
77%	C[C@H](NC(=O)[C@@H](NC(=O)c1ccc(-c2ccccc2)cc1)[C@@H](C)O)C(=O)N[C@@H](CCC(N)=O)C(=O)Nc1cccc(Br)n1
69%	CC#CCOC(=O)[C@H](Cc1ccccc1)NC(=O)CNC(=O)[C@@H]1CCCN1C(=O)/C=C/c1ccccc1
117%	CC(=O)Nc1cc(C(=O)N2CCC[C@H]2C(=O)N[C@@H](C(=O)N[C@@H](CCC(=O)O)C(=O)NC2CCCCC2)C(C)C)ccc1[N+](=O)[O-]
119%	CC[C@H](C)[C@H](NC(=O)[C@H](Cc1ccccc1)NC(=O)c1cccnc1)C(=O)N[C@@H](CCCNC(=N)N)C(=O)O (Nicotinoyl-Phe-Ile-Arg-OH)
80%	CCCCCCCCCCC(=O)N[C@@H](Cc1c[nH]cn1)C(=O)N[C@@H](Cc1c[nH]cn1)C(=O)N[C@@H](Cc1ccc(O)cc1)C(=O)NCc1ccccn1
95%	O=C(CCc1ccccc1)N[C@@H](CO)C(=O)N[C@@H](Cc1ccccc1)C(=O)N[C@@H](CO)C(=O)Nc1ccc(N2CCOCC2)cc1
106%	O=C(CNC(=O)[C@H](Cc1ccccc1)NC(=O)c1coc(-c2ccccc2)n1)N[C@@H](CO)C(=O)O
85%	CN(CCc1ccccn1)C(=O)[C@H](Cc1ccc(O)cc1)NC(=O)CNC(=O)[C@H](Cc1c[nH]cn1)NC(=O)OCc1ccccc1
48%	O=C(CCc1ccc(-c2ccccc2)cc1)N[C@H](Cc1cnc[nH]1)C(=O)N[C@@H](Cc1ccc(O)cc1)C(=O)N[C@@H](Cc1ccccc1)C(=O)O
42%	CCCCCCCCCCCC(=O)N[C@@H](Cc1ccc(O)cc1)C(=O)N[C@@H](Cc1c[nH]cn1)C(=O)N[C@@H](Cc1ccc(O)cc1)C(=O)Nc1ccccc1N
69%	C[C@H](NC(=O)C(Br)C(Br)c1ccc(F)cc1)C(=O)NCC(=O)N[C@@H](Cc1ccc(O)cc1)C(=O)Nc1ccc(F)cc1F (stereo partly specified)
104%	NNC(=O)[C@H](CCC(N)=O)NC(=O)[C@H](Cc1ccccc1)NC(=O)[C@H](CO)NC(=O)CCc1ccccc1 (Hydrocinnamoyl-Ser-Phe-Gln-NHNH2)

The remaining lines, values behind:

SMILES	inhibition
O=C(CNC(=O)[C@H](Cc1ccc(O)cc1)NCCc1ccc(F)cc1)N[C@@H](Cc1ccc(O)cc1)C(=O)N1CCOCC1	92%
O=C(N[C@@H](CO)C(=O)N[C@@H](Cc1ccccc1)C(=O)N[C@@H](CO)C(=O)Nc1ccc(F)cc1F)C(Br)C(Br)c1ccc(F)cc1 (stereo partly specified)	94%
O=C(CCc1ccc(F)cc1)N[C@@H](Cc1ccc(O)cc1)C(=O)NCC(=O)N[C@@H](Cc1ccc(O)cc1)C(=O)NC1CCCCC1	88%
CON(C)C(=O)[C@H](CCC(N)=O)NC(=O)[C@H](Cc1ccccc1)NC(=O)[C@H](C)NC(=O)CCc1ccccc1	112%
CCCCCCCCCCC(=O)N[C@@H](Cc1c[nH]cn1)C(=O)N[C@@H](Cc1c[nH]cn1)C(=O)N[C@@H](CO)C(=O)NOC(C)(C)C	52%
CCCCCCCCCCC(=O)N[C@@H](Cc1c[nH]cn1)C(=O)N[C@@H](Cc1ccccc1)C(=O)N[C@@H](Cc1ccc(O)cc1)C(=O)NCC(O)CO (stereo partly specified)	53%
C=CCOC(=O)[C@H](Cc1cn(C(c2ccccc2)(c2ccccc2)c2ccccc2)cn1)NC(=O)[C@H](Cc1ccccc1)NC(=O)CNC(=O)c1csc(-c2cccs2)n1	136%
COC(=O)[C@H](Cc1ccccc1)NC(=O)[C@H](Cc1ccccc1)NC(=O)[C@H](CC(C)C)NC(=O)/C=C/c1ccccc1	-2%
COC(=O)[C@H](CCC(N)=O)NC(=O)[C@H](Cc1ccccc1)NC(=O)[C@@H](NC(=O)/C=C/c1ccccc1)[C@@H](C)O	92%
COC(=O)[C@H](Cc1ccccc1)NC(=O)CNC(=O)[C@@H]1CCCN1C(=O)/C=C/c1ccccc1	89%
O=C(/C=C/c1ccc(F)cc1)N[C@@H](CO)C(=O)N[C@@H](Cc1ccccc1)C(=O)N[C@@H](CO)C(=O)NC1CCCCC1	86%
CCCCCCCCCCC(=O)N[C@@H](Cc1c[nH]cn1)C(=O)N[C@@H](Cc1c[nH]cn1)C(=O)N[C@@H](Cc1ccc(O)cc1)C(=O)O (Undecanoyl-His-His-Tyr-OH)	51%
CC(C)C[C@H](NC(=O)[C@H](CO)NC(=O)[C@H](Cc1ccccc1)NC(=O)c1ccc(-c2ccccc2)cc1)C(=O)OCCCl	53%
CC(C)C[C@H](NC(=O)[C@@H]1CCC(=O)N1)C(=O)N[C@@H](CCCCN)C(=O)NC1(C(=O)O)CCCCC1 ([pGlu]LK[Ac6c]-OH)	102% and 98%
CC(C)C[C@H](NC(=O)/C=C/c1ccccc1)C(=O)N[C@@H](Cc1ccccc1)C(=O)N[C@@H](Cc1ccccc1)C(=O)O	75%
C[C@H](NC(=O)[C@@H](NC(=O)c1ccc(-c2ccccc2)cc1)[C@@H](C)O)C(=O)N[C@@H](CCC(=O)O)C(=O)NN	89%
NCCCCNC(=O)[C@H](Cc1ccc(O)cc1)NC(=O)[C@H](Cc1ccc(O)cc1)NC(=O)[C@H](Cc1ccc(O)cc1)NC(=O)c1ccc(F)cc1F	61%
CC[C@H](C)[C@H](NC(=O)[C@H](Cc1ccccc1)NC(=O)c1cccnc1)C(=O)N[C@@H](CCCNC(=N)N)C(N)=O (Nicotinoyl-Phe-Ile-Arg-NH2)	79%
O=C(CNC(=O)[C@H](Cc1c[nH]cn1)NC(=O)OCc1ccccc1)N[C@@H](Cc1ccc(O)cc1)C(=O)c1nc2ccccc2[nH]1	66%

SMILES	inhibition
O=C(CNC(=O)[C@@H]1CCCN1C(=O)/C=C/c1ccccc1)N[C@@H](Cc1ccccc1)C(=O)NC1CCCCC1	61%
COC(=O)[C@H](Cc1ccc(O)cc1)NC(=O)[C@H](Cc1ccc(O)cc1)NC(=O)[C@H](Cc1ccc(O)cc1)NC(=O)c1ccc(F)cc1F	79%
O=C(N[C@@H](Cc1ccccc1)C(=O)N[C@@H](Cc1ccccc1)C(=O)N[C@@H](Cc1ccc(O)cc1)C(=O)O)OCc1ccccc1 (Cbz-Phe-Phe-Tyr-OH)	9%
CCCCCCCCCCCOc1ccc(C(=O)N[C@@H](Cc2c[nH]cn2)C(=O)N[C@@H](Cc2c[nH]cn2)C(=O)N[C@@H](Cc2c[nH]cn2)C(=O)OCCN)cc1	101%
O=C(/C=C/c1ccc(F)cc1)N[C@@H](CO)C(=O)N[C@@H](Cc1ccccc1)C(=O)N[C@@H](CO)C(=O)Nc1ccc(N2CCOCC2)cc1	79%
CCCCCc1ccc(CCC(=O)N[C@H](Cc2ccc(O)cc2)C(=O)N[C@@H](Cc2ccccc2)C(=O)N[C@@H](Cc2ccc(O)cc2)C(=O)O)cc1	2%
COC(=O)[C@H](CC(C)C)NC(=O)[C@H](COC(C)(C)C)NC(=O)[C@H](Cc1ccccc1)NC(=O)/C=C/c1ccc(F)cc1	57%
CC(C)C[C@H](NC(=O)[C@@H]1CCCN1C(=O)/C=C/c1ccccc1)C(=O)N[C@@H](Cc1ccccc1)C(=O)NCc1ccc(F)cc1F	26%
O=C(CCNC(=O)[C@H](Cc1c[nH]cn1)NC(=O)OCc1ccccc1)N[C@@H](Cc1ccc(O)cc1)C(=O)NCCCn1ccnc1	88%
CCC(C)OC(=O)[C@H](CCC(N)=O)NC(=O)[C@H](Cc1ccccc1)NC(=O)[C@@H](C)NC(=O)CCc1ccccc1 (stereo partly specified)	83%
CCCCCCCCCCOc1ccc(C(=O)N[C@@H](Cc2c[nH]cn2)C(=O)N[C@@H](Cc2c[nH]cn2)C(=O)N[C@@H](CO)C(=O)OCCN)cc1	70%
CC[C@H](C)[C@H](NC(=O)c1ccc(-c2ccccc2)cc1)C(=O)N[C@@H](C(=O)N[C@@H](CCC(N)=O)C(=O)N1CCCCC1)C(C)C	100%
O=C(N[C@@H](Cc1ccc(O)cc1)C(=O)N[C@@H](Cc1ccc(O)cc1)C(=O)N[C@@H](Cc1ccc(O)cc1)C(=O)OCCCl)c1ccc(F)cc1F	71%
COC(=O)[C@H](CO)NC(=O)CNC(=O)[C@H](CO)NC(=O)/C=C/c1ccc(F)cc1	63%
NC(=O)CC[C@H](NC(=O)[C@H](Cc1ccccc1)NC(=O)CNC(=O)CCc1ccccc1)C(=O)Nc1ccccc1 (Hydrocinnamoyl-Gly-Phe-Gln-NHPh)	80%
CCCCCCCCCCC(=O)N[C@@H](Cc1c[nH]cn1)C(=O)N[C@@H](Cc1c[nH]cn1)C(=O)N[C@@H](CO)C(=O)N(C)CCc1ccccn1	47%
O=C(CNC(=O)[C@H](Cc1ccc(O)cc1)NC(=O)CCc1ccc(F)cc1)N[C@@H](Cc1ccc(O)cc1)C(=O)O	86%
CC(C)C[C@H](NC(=O)[C@H](COC(C)(C)C)NC(=O)[C@H](Cc1ccccc1)NC(=O)CCc1ccccc1)C(=O)OCCCl	109%
O=C(N[C@@H](CO)C(=O)N[C@@H](Cc1ccccc1)C(=O)N[C@@H](CO)C(=O)Nc1ccc(N2CCOCC2)cc1)C(Br)C(Br)c1ccc(F)cc1 (stereo partly specified)	70%
